{"source": "PubChem BioAssay AID809", "about": "(SRMLSC, 2007)", "note": "Calls of active or inactive are those of the source.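 How the source made its calls: active means EC50 for reversing nicotinamide-shortened yeast lifespan at or below a set limit; inactive means EC50 above that limit.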", "data": [{"tested_on": "S. cerevisiae DeaD BB579, nicotinamide rescue growth, OD615 48 h", "experiment": "BB579 yeast growth restoration under nicotinamide – S. cerevisiae, yeast lifespan extension project, dose response (AID 809)", "procedure,_shortened": "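System – S. cerevisiae DeaD strain BB579 · Buffer or medium – CSMM-D glucose restrictive medium · Times – culture pre-incubation 4 h, then compound exposure 48 h, both 30 °C · Signal – OD615 absorbance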", "values": [{"smiles": "Nc1cccc2c1C(=O)N(C(=O)c1ccc(Cl)c(S(=O)(=O)N3CCCCCC3)c1)C2=O", "EC50": "7.66 µM"}, {"smiles": "C=CCN(CC=C)c1nc2ccccc2nc1C(C#N)C(=O)OC(C)C", "note": "(stereo not drawn)", "EC50": "> 10 µM (inactive)"}, {"smiles": "CCOc1ccc(N=Cc2c(O)c3ccccc3oc2=O)cc1", "EC50": "> 10 µM (inactive)"}, {"smiles": "Cc1cc(C)cc(CC2CC(=O)N(c3ccc(Cl)cn3)C2=O)c1", "note": "(stereo not drawn)", "EC50": "> 10 µM (inactive)"}, {"smiles": "COc1ccc(C(C)NC(=O)c2ccccc2)cc1", "note": "(stereo not drawn)", "EC50": "> 10 µM (inactive)"}, {"smiles": "O=c1c(Cl)c(NCCCO)cnn1-c1nc2ccccc2[nH]1", "EC50": "7.65 µM"}, {"smiles": "O=c1cc(-c2ccccc2Cl)oc2ccc([N+](=O)[O-])c(O)c12", "EC50": "7.35 µM"}, {"smiles": "C=C(C(=O)c1ccccc1)C(CC(=O)c1ccccc1)c1ccccc1", "note": "(stereo not drawn)", "EC50": "8.08 µM"}, {"smiles": "O=C1/C(=N/n2cnnc2)c2ccccc2N1Cc1ccccc1", "EC50": "9.61 µM"}, {"smiles": "CNC(=O)/C(C#N)=C/c1c(F)cccc1Cl", "EC50": "7.85 µM"}, {"smiles": "COc1ccc(C(=O)Nc2ccc(OCc3ccccc3)cc2)cc1[N+](=O)[O-]", "EC50": "> 10 µM (inactive)"}, {"smiles": "CCCCCCCCn1c(=O)c(C(=O)OCC)c(O)c2ccccc21", "EC50": "9.18 µM"}, {"smiles": "CCn1c(/C=N/c2nc3ccccc3n2C)nc2ccccc21", "EC50": "> 10 µM (inactive)"}, {"smiles": "COc1ccc(CC(=O)Nc2ccc3c(c2)CCC3)cc1S(=O)(=O)N1CCOCC1", "EC50": "> 10 µM (inactive)"}, {"smiles": "O=C1c2ccccc2C(=O)N1OCc1ccccc1", "EC50": "> 10 µM (inactive)"}, {"smiles": "CC(C)=C1C(=O)NN(c2ccc(C)c(Cl)c2)C1=O", "EC50": "9.85 µM"}, {"smiles": "COc1cccc(/C=C2\\C(=O)N(c3cccc(C)c3)C(=O)c3ccccc32)c1", "EC50": "> 10 µM (inactive)"}, {"smiles": "Cc1ccc(N/C(C(Cl)=C(Cl)Cl)=C(/Cl)[N+](=O)[O-])c(C)c1", "EC50": "8.68 µM"}, {"smiles": "O=C(c1ccc(F)cc1)C(CN1CCOCC1)c1ccccc1", "note": "(stereo not drawn)", "EC50": "1.12 µM"}, {"smiles": "O=C1CC(c2ccccc2)CC(O)=C1C=NCCN1CCNCC1", "note": "(stereo not drawn)", "EC50": "> 10 µM (inactive)"}, {"smiles": "COc1ccc(CN2C(=O)/C(=C/c3ccncc3)SC2=S)cc1", "EC50": "6.07 µM"}, {"smiles": "Cc1ccccc1OC(=O)n1c(=S)oc2cc(Cl)ccc21", "EC50": "6.59 µM"}, {"smiles": "O=C1C=CC2C(c3ccc4c(c3)OCO4)CC1N2Cc1ccccc1", "note": "(stereo not drawn)", "EC50": "6.04 µM"}, {"smiles": "CN1C(=O)C(C(=O)Nc2ccccc2F)c2ccccc21", "note": "(stereo not drawn)", "EC50": "9.71 µM"}, {"smiles": "Cc1ccc(N2NC(=O)/C(=C\\c3cc4c(cc3[N+](=O)[O-])OCO4)C2=O)cc1C", "EC50": "> 10 µM (inactive)"}, {"smiles": "CN1C(=O)NC(c2ccc(O)cc2)C(C(=O)c2cccs2)C1(O)C(F)(F)F", "note": "(stereo not drawn)", "EC50": "> 10 µM (inactive)"}, {"smiles": "COc1ccc(NC(=S)N2CCN(CCN=CC3=C(O)CC(c4ccccc4)CC3=O)CC2)cc1", "note": "(stereo not drawn)", "EC50": "7.32 µM"}, {"smiles": "COC(=O)C(=O)/C=C(\\O)c1ccc(C)cc1", "EC50": "5.88 µM"}, {"smiles": "CCSc1nnc(NC(=O)C2(C)Cc3ccccc3C(=O)O2)s1", "note": "(stereo not drawn)", "EC50": "6.52 µM"}, {"smiles": "CCCCC1C(=O)CC[C@H]2[C@@H]1CC(=O)[C@@H]2C/C=C\\CCCC(=O)O", "note": "(stereo partly drawn)", "EC50": "8.1 µM"}, {"smiles": "CC(C)(C)OC(=O)[C@H]1[C@H](c2ccc([N+](=O)[O-])cc2)C2(C(=O)c3ccccc3C2=O)C2c3ccccc3C=NN21", "note": "(stereo partly drawn)", "EC50": "8.16 µM"}, {"smiles": "O=C1C=CCC(/C=C/c2ccccc2)O1", "note": "(stereo not drawn)", "EC50": "> 10 µM (inactive)"}, {"smiles": "Cc1ccc2nc(-c3ccc(NC(=O)CSc4ccccc4)cc3)[nH]c2c1", "EC50": "> 10 µM (inactive)"}, {"smiles": "O=C(/C=C(\\O)c1ccc(Cl)cc1)C(=O)NNC(=O)C(O)(c1ccccc1)c1ccccc1", "EC50": "2.75 µM"}, {"smiles": "CCCC[n+]1c(-c2ccc(Cl)cc2Cl)csc1Nc1ccccc1", "EC50": "> 10 µM (inactive)"}, {"smiles": "CSc1ccc(S(=O)(=O)NCc2ccc(Cl)cc2Cl)cc1", "EC50": "> 10 µM (inactive)"}, {"smiles": "COCCn1c(SCC(=O)Nc2ccc(C)cc2)nc2c(oc3ccccc32)c1=O", "EC50": "> 10 µM (inactive)"}, {"smiles": "O=c1[nH]c2ccccc2nc1Cc1ccccc1", "EC50": "> 10 µM (inactive)"}, {"smiles": "CCCCC(c1nnnn1CC1CCCO1)N1CCN(c2nc3ccccc3s2)CC1", "note": "(stereo not drawn)", "EC50": "> 10 µM (inactive)"}, {"smiles": "O=C1OC2(CCCCC2)OC(=O)C1=CNc1nc2ccccc2s1", "EC50": "> 10 µM (inactive)"}, {"smiles": "CCCCN(CCCC)c1ccc(C(=O)c2ccccc2C(=O)O)c(O)c1", "EC50": "6.81 µM"}, {"smiles": "CCCc1nc2c(c(=O)c3ccccc3n2C)c(=O)n1C1CCCCCC1", "EC50": "> 10 µM (inactive)"}, {"smiles": "COc1ccc2c3c(cccc13)C(=O)N(O)C2=O", "EC50": "2.08 µM"}, {"smiles": "CCCCC(=O)Nc1ccc(C(=O)NNC(=S)NC(=O)c2cccs2)cc1", "EC50": "8.39 µM"}, {"smiles": "CC(C)c1ccc2occ(-c3nn[nH]n3)c(=O)c2c1", "EC50": "6.44 µM"}, {"smiles": "COc1cc(Br)cc(-c2nc3c(c(=O)[nH]c(=O)n3Cc3ccccc3)n2C)c1O", "EC50": "> 10 µM (inactive)"}, {"smiles": "Cc1nonc1NC(=O)CSc1nc(C2CCCCC2)nc2ccccc12", "EC50": "> 10 µM (inactive)"}, {"smiles": "Cc1nc(SC(C)C)[nH]c(=O)c1Cc1ccccc1", "EC50": "> 10 µM (inactive)"}, {"smiles": "CCN1C(=O)/C(=C/N(C(C)=O)c2ccccc2)N(c2ccccc2)C1=S", "EC50": "> 10 µM (inactive)"}, {"smiles": "O=c1c2ccccc2nc(-c2ccc(Cl)c(Cl)c2)n1O", "EC50": "> 10 µM (inactive)"}, {"smiles": "CN(C)CC(C(=O)c1ccccc1)c1ccccc1", "note": "(stereo not drawn)", "EC50": "6.36 µM"}, {"smiles": "Cc1nn(C(C)(C)C)c(OC(=O)c2ccc(Br)o2)c1Sc1ccccc1", "EC50": "7.84 µM"}, {"smiles": "O=C(Nc1scc(-c2cccs2)c1C(=O)O)c1cccs1", "EC50": "6.7 µM"}]}]}
